Laboratory results from ChEMBL document CHEMBL4354817, “4-(3-Aminoazetidin-1-yl)pyrimidin-2-amines as High-Affinity Non-imidazole Histamine H3 Receptor Agonists with in Vivo Central Nervous System Activity” (J Med Chem, 2019).
Activity calls are given as the source filed them. The calls are words filed in the database; no cut-off is given here.

Tests used:
Histamine H3 receptor [1] = biological target: T1, Histamine H3 receptor (Homo sapiens, UniProt Q9Y5N1); experiment: Displacement of [3H]NAMH from human H3R expressed in HEK293T cells incubated for 2 hrs by microbeta scintillation counting analysis; type: cell-based
T1 sequence (Q9Y5N1 whole entry): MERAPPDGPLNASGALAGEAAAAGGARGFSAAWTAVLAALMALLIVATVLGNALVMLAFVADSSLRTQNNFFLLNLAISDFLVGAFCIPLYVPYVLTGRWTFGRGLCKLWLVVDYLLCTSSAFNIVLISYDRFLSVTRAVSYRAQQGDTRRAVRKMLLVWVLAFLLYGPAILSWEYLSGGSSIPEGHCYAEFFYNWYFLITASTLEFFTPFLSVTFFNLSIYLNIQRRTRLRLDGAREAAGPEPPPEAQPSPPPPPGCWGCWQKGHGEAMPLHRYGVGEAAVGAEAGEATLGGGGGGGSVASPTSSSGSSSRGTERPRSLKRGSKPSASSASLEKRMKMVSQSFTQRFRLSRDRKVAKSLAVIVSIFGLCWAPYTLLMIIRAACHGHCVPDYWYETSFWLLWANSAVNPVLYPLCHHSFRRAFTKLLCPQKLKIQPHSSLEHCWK
How it was run: (§1)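 Homogenates of HEK293T cells transiently expressing hH3R or mH3R, harvested 48 h post-transfection, incubated with 2 nM [3H]NAMH and increasing unlabeled ligand in 50 mM Tris–HCl pH 7.4, 2 h at 25 °C. Rapid filtration over 0.5% PEI-coated GF/C filters, scintillation counting. One-site fit; IC50 converted to pKi by Cheng–Prusoff; three experiments in triplicate.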

Histamine H3 receptor [2] = biological target: T1, Histamine H3 receptor; experiment: Intrinsic activity at human H3R expressed on HEK293T cells assessed as activation of forskolin-induced CRE-driven luciferase activity co-incubated with forskolin for 6 hrs and measured after 30 mins by CRE-luciferase reporter gene assay relative to histamine; type: functional
How it was run: (§2)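 HEK293T cells transiently transfected (PEI method) in suspension with receptor cDNA (1000 ng), CRE-luciferase (2500 ng) and empty pcDEF3; 50.000 cells/well on poly-L-lysine, grown 24 h. Stimulated with increasing ligand concentrations plus 1 μM forskolin, 37 °C, 5% CO2, 6 h. Luciferase reagent (ATP, D-luciferin) added, luminescence read after 30 min at 37 °C. Nonlinear regression; α relative to histamine; three experiments in triplicate.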

Histamine H3 receptor [3] = biological target: T1, Histamine H3 receptor; experiment: Agonist activity at human H3R expressed on HEK293T cells assessed as inhibition of forskolin-induced CRE-driven luciferase activity co-incubated with forskolin for 6 hrs and measured after 30 mins by CRE-luciferase reporter gene assay; type: functional; how it was run: as §2
Mus musculus [4] = experiment: Effect on social recognition in C57Bl6 mouse assessed as change in time spent with familiar juvenile at 5 mg/kg, ip administered 30 mins prior to training trial; type: ADME, organism-based; conditions: in vivo, 0.5 h
How it was run: (§3)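 Male C57Bl6 mice, 8–9 weeks. Session 1: 10 min arena habituation with two empty wire cups. 24 h later, 10 min with juvenile (4–5 weeks) under one cup; 1 h later, 10 min test with familiar plus novel juvenile. 5 mg/kg or vehicle i.p. 30 min before second session. Blind video scoring of exploration; sociability and discrimination indices; 10–11 mice/group.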

[5] = biological target: Histamine H3 receptor (Mus musculus) (UniProt P58406); experiment: Intrinsic activity at mouse H3R expressed on HEK293T cells assessed as activation of forskolin-induced CRE-luciferase reporter gene activity co-incubated with forskolin for 6 hrs and measured after 30 mins by luciferase reporter gene assay; type: functional; how it was run: as §2
Chain of Histamine H3 receptor (Mus musculus) (P58406 whole entry): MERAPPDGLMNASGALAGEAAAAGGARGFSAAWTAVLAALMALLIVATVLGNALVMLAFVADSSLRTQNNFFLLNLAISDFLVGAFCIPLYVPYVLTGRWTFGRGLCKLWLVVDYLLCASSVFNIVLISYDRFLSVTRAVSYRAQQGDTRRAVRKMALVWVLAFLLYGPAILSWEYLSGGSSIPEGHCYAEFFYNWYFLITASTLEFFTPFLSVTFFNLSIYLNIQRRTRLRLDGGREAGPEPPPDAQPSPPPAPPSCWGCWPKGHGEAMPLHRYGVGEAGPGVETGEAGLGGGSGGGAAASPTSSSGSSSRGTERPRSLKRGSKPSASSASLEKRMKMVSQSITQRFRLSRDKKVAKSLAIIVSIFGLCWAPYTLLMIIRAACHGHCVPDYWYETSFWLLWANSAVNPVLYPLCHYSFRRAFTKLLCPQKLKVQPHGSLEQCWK

Cytochrome P450 2D6 = Cytochrome P450 2D6 (Homo sapiens, UniProt P10635); experiment: Inhibition of human CYP2D6 expressed in baculovirus infected insect cells using beetle D-luciferin as substrate preincubated for 30 mins followed by NADPH addition and measured after 30 mins by CYP450-Glo assay; type: ADME
Chain of Cytochrome P450 2D6 (P10635 whole entry): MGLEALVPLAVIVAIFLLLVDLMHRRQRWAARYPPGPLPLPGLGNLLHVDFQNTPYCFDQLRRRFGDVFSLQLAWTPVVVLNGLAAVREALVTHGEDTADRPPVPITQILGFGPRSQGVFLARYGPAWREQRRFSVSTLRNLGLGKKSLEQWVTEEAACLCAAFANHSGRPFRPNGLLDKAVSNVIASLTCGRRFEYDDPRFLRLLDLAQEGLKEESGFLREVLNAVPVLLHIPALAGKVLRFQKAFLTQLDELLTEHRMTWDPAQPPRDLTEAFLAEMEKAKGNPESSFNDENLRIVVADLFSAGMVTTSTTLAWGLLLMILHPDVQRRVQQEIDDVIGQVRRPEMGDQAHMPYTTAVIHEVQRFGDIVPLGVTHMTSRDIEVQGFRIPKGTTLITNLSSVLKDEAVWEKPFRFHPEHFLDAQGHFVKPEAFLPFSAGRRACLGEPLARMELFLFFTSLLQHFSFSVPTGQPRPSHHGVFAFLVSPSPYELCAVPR

[6] = biological target: Histamine H2 receptor (Homo sapiens) (UniProt P25021); experiment: Agonist activity at human H2R expressed on HEK293T cells assessed as inhibition of forskolin-induced CRE-driven luciferase activity up to 10 uM pre-incubated with forskolin for 6 hrs and measured after 30 mins by luciferase reporter gene assay; type: functional
Chain of Histamine H2 receptor (Homo sapiens) (P25021 whole entry): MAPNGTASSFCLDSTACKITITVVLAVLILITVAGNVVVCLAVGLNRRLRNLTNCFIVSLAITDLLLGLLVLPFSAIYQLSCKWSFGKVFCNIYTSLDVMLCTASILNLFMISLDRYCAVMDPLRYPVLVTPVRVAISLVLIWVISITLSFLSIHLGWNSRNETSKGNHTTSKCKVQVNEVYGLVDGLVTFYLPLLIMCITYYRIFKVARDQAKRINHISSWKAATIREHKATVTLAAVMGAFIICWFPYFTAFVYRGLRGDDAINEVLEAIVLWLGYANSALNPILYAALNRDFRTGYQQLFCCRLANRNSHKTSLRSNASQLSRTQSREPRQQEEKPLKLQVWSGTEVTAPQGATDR
How it was run: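 HEK293T cells transfected in suspension with H2R cDNA (2500 ng), CRE-luciferase (2500 ng) and empty pcDEF3; 50.000 cells/well, grown 24 h before ligand stimulation. Luminescence read 30 min after luciferase reagent (ATP, D-luciferin) at 37 °C. Dose–response curves fitted by nonlinear regression.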

Histamine H3 receptor [7] = biological target: T2, Histamine H3 receptor (Mus musculus, UniProt P58406); experiment: Displacement of [3H]NAMH from mouse H3R expressed in HEK293T cells incubated for 2 hrs by microbeta scintillation counting analysis; type: cell-based; how it was run: as §1
T2 sequence (P58406 whole entry): as the sequence (P58406 whole entry) above

[8] = Half life in mouse liver microsomes at 50 uM measured up to 45 mins by UPLC/MS analysis; type: ADME, Microsome
[9] = Intrinsic clearance in rat liver microsomes at 50 uM measured up to 45 mins by UPLC/MS analysis; type: ADME, Microsome; conditions: read-out: CLH
Histamine H3 receptor [10] = biological target: T1, Histamine H3 receptor; experiment: Agonist activity at human H3R expressed on HEK293T cells by [35S]GTPgammaS binding assay; type: functional
How it was run: (§4)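 [35S]GTPγS accumulation measured on homogenates of HEK293T cells transiently expressing hH3R, with increasing ligand concentrations; α expressed relative to histamine. At least three experiments in triplicate.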

Histamine H4 receptor [11] = biological target: T3, Histamine H4 receptor (Mus musculus, UniProt Q91ZY2); experiment: Agonist activity at mouse H4R expressed on HEK293T cells assessed as inhibition of forskolin-induced CRE-driven luciferase activity co-incubated with forskolin for 6 hrs and measured after 30 mins by luciferase reporter gene assay; type: functional; how it was run: as §2
T3 sequence (Q91ZY2 whole entry): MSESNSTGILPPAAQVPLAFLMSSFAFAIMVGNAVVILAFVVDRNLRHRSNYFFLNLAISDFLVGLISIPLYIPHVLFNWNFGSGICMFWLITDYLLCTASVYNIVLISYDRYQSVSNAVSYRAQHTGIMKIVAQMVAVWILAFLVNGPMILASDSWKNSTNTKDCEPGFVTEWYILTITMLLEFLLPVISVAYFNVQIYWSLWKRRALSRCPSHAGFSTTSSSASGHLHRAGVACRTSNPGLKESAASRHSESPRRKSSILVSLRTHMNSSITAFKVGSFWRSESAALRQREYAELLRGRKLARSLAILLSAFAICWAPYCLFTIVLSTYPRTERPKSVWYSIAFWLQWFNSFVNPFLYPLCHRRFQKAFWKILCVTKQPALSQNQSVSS

Histamine H4 receptor [12] = biological target: T4, Histamine H4 receptor (Homo sapiens, UniProt Q9H3N8); experiment: Intrinsic activity at human H4R expressed on HEK293T cells assessed as activation of forskolin-induced CRE-driven luciferase activity co-incubated with forskolin for 6 hrs and measured after 30 mins by CRE-luciferase reporter gene assay relative to histamine; type: functional; how it was run: as §2
T4 sequence (Q9H3N8 whole entry): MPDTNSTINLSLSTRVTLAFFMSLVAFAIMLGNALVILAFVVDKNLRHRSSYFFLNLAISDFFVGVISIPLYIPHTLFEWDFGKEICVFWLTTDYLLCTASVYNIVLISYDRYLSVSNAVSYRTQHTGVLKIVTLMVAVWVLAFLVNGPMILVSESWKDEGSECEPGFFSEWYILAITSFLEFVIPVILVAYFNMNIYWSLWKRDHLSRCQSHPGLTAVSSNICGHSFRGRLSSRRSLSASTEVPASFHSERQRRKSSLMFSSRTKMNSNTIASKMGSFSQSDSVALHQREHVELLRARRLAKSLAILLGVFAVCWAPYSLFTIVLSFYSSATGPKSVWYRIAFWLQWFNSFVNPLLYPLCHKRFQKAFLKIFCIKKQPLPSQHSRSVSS

Cytochrome P450 2C9 = Cytochrome P450 2C9 (Homo sapiens, UniProt P11712); experiment: Inhibition of human CYP2C9 expressed in baculovirus infected insect cells using beetle D-luciferin as substrate preincubated for 30 mins followed by NADPH addition and measured after 30 mins by CYP450-Glo assay; type: ADME
Chain of Cytochrome P450 2C9 (P11712 whole entry): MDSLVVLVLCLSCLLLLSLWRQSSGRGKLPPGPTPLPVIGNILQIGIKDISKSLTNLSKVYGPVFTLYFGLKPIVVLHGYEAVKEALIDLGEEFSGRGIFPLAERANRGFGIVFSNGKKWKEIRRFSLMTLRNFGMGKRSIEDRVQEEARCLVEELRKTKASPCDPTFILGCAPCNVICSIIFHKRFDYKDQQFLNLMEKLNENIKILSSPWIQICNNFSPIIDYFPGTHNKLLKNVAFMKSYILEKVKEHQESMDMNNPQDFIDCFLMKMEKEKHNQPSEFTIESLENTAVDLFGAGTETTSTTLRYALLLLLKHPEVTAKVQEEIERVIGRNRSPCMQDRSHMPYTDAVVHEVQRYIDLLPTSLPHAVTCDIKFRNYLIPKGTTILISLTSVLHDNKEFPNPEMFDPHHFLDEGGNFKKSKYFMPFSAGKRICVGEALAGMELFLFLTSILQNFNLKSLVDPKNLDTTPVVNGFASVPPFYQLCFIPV

Histamine H4 receptor [13] = biological target: T4, Histamine H4 receptor; experiment: Agonist activity at human H4R expressed on HEK293T cells assessed as inhibition of forskolin-induced CRE-driven luciferase activity co-incubated with forskolin for 6 hrs and measured after 30 mins by CRE-luciferase reporter gene assay; type: functional; how it was run: as §2
[14] = biological target: T5, Histamine H4 receptor (Mus musculus) (UniProt Q91ZY2); experiment: Intrinsic activity at mouse H4R expressed on HEK293T cells assessed as activation of forskolin-induced CRE-luciferase reporter gene activity co-incubated with forskolin for 6 hrs and measured after 30 mins by luciferase reporter gene assay; type: functional; how it was run: as §2
T5 sequence (whole entry): T3 sequence (Q91ZY2 whole entry)

Histamine H4 receptor [15] = biological target: T3, Histamine H4 receptor; experiment: Displacement of [3H]histamine from mouse H4R expressed in HEK293T cells incubated for 2 hrs by microbeta scintillation counting analysis; type: cell-based
How it was run: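 mH4R-expressing HEK293T homogenates incubated with 30 nM [3H]histamine and increasing unlabeled ligand in 50 mM Tris–HCl pH 7.4, 2 h at 25 °C. Filtered over 0.5% PEI-coated GF/C filters; bound radioactivity counted. One-site fit, Cheng–Prusoff conversion to pKi.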

Histamine H4 receptor [16] = biological target: T4, Histamine H4 receptor; experiment: Displacement of [3H]histamine from human H4R expressed in HEK293T cells incubated for 2 hrs by microbeta scintillation counting analysis
Histamine H3 receptor [17] = biological target: T2, Histamine H3 receptor; experiment: Agonist activity at mouse H3R expressed on HEK293T cells assessed as inhibition of forskolin-induced CRE-driven luciferase activity co-incubated with forskolin for 6 hrs and measured after 30 mins by luciferase reporter gene assay; type: functional; how it was run: as §2
Mus musculus [18] = experiment: Effect on social recognition in C57Bl6 mouse assessed as change in behavior at 5 mg/kg, ip administered 30 mins prior to training trial; type: ADME, organism-based; conditions: in vivo, 0.5 h; how it was run: as §3
Mus musculus [19] = experiment: Effect on social recognition in C57Bl6 mouse assessed as change in time spent in exploring cage at 5 mg/kg, ip administered 30 mins prior to training trial; type: ADME, organism-based; conditions: in vivo, 0.5 h; how it was run: as §3
Histamine H3 receptor [20] = biological target: T1, Histamine H3 receptor; experiment: Intrisic activity at human H3R expressed on HEK293T cells by [35S]GTPgammaS binding assay relative to histamine; type: functional; how it was run: as §4
[21] = Half life in rat liver microsomes at 50 uM measured up to 45 mins by UPLC/MS analysis; type: ADME, Microsome; conditions: 0.75 h
[22] = Intrinsic clearance in mouse liver microsomes at 50 uM measured up to 45 mins by UPLC/MS analysis; type: ADME, Microsome; conditions: read-out: CLH
Mus musculus [23] = experiment: Effect on social recognition in C57Bl6 mouse assessed as change in time spent with novel juvenile at 5 mg/kg, ip administered 30 mins prior to training trial; type: ADME, organism-based; conditions: in vivo, 0.5 h; how it was run: as §3
Cytochrome P450 3A4 = Cytochrome P450 3A4 (Homo sapiens, UniProt P08684); experiment: Inhibition of human CYP3A4 expressed in baculovirus infected insect cells using beetle D-luciferin as substrate preincubated for 30 mins followed by NADPH addition and measured after 30 mins by CYP450-Glo assay; type: ADME
Chain of Cytochrome P450 3A4 (P08684 whole entry): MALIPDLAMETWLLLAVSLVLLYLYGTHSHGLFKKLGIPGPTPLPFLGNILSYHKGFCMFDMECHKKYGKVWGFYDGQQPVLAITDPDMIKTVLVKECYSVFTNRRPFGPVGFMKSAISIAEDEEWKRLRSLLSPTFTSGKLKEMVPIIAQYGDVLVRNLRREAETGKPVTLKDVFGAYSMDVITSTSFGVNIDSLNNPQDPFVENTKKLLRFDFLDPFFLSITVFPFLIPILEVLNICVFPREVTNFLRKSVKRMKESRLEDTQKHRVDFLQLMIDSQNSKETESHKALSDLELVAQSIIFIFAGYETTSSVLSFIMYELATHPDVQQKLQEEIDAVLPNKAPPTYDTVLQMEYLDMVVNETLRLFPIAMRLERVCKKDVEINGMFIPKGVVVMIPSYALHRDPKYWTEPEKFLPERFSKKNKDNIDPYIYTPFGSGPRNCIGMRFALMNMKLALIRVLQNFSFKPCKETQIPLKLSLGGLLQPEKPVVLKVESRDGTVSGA

CC(C)CNC1CN(c2ccnc(N)n2)C1
Ki (Histamine H3 receptor [1]): 39.8 nM
Intrinsic activity (Histamine H3 receptor [2]): 1.1
EC50 (Histamine H3 receptor [3]): 5.01 nM

CCc1cc(N2CC(N)C2)nc(N)n1
Ki (Histamine H3 receptor [1]): 79.4 nM
Intrinsic activity (Histamine H3 receptor [2]): 0.9
EC50 (Histamine H3 receptor [3]): 31.6 nM

CCN(CC)C1CN(c2ccnc(N)n2)C1
Ki (Histamine H3 receptor [1]): 63.1 nM
Intrinsic activity (Histamine H3 receptor [2]): 1.2
EC50 (Histamine H3 receptor [3]): 7.94 nM

CC(C)c1cc(N2CC(N(C)C)C2)nc(N)n1
Ki (Histamine H3 receptor [1]): 126 nM
Intrinsic activity (Histamine H3 receptor [2]): 0.4
EC50 (Histamine H3 receptor [3]): 100 nM

CNC1CN(c2cc(C)nc(N)n2)C1
Ki (Histamine H3 receptor [1]): 31.6 nM
Intrinsic activity (Histamine H3 receptor [2]): 0.8
EC50 (Histamine H3 receptor [3]): 10 nM

Nc1nccc(N2CC(N3CCCC3)C2)n1
Ki (Histamine H3 receptor [1]): 39.8 nM
Intrinsic activity (Histamine H3 receptor [2]): 1.3
EC50 (Histamine H3 receptor [3]): 7.94 nM

CCNC1CN(c2cc(C(C)C)nc(N)n2)C1
Ki (Histamine H3 receptor [1]): 100 nM
Intrinsic activity (Histamine H3 receptor [2]): 0.3
EC50 (Histamine H3 receptor [3]): 158 nM

CCC(C)NC1CN(c2ccnc(N)n2)C1 (racemic)
Ki (Histamine H3 receptor [1]): 12.6 nM
Intrinsic activity (Histamine H3 receptor [2]): 1.1
EC50 (Histamine H3 receptor [3]): 2 nM

CCNC1CN(c2ccnc(N)n2)C1
Ki (Histamine H3 receptor [1]): 10 nM
Intrinsic activity (Histamine H3 receptor [2]): 1
EC50 (Histamine H3 receptor [3]): 0.631 nM

CNC1CN(c2cc(C(C)C)nc(N)n2)C1
Ki (Histamine H3 receptor [1]): 100 nM
Intrinsic activity (Histamine H3 receptor [2]): 0.7
EC50 (Histamine H3 receptor [3]): 12.6 nM

Nc1nccc(N2CC(N)C2)n1
Ki (Histamine H3 receptor [1]): 15.8 nM
Intrinsic activity (Histamine H3 receptor [2]): 1.1
EC50 (Histamine H3 receptor [3]): 5.01 nM

CCCNC1CN(c2ccnc(N)n2)C1.O.O=C(O)/C=C/C(=O)O
Activity (Mus musculus [4]): Non-Toxic
Intrinsic activity [5]: 1.2
IC50 (Cytochrome P450 2D6): > 25000 nM
Activity [6]: inactive
Ki (Histamine H3 receptor [7]): 1 nM
half-life at 50 µM [8]: 2.18 h
Ki (Histamine H3 receptor [1]): 3.16 nM
CLint scaled at 50 µM [9]: 7.9 mL/min/kg
EC50 (Histamine H3 receptor [10]): 3.98 nM
EC50 (Histamine H4 receptor [11]): 1 nM
Intrinsic activity (Histamine H4 receptor [12]): 1.1
IC50 (Cytochrome P450 2C9): > 25000 nM
EC50 (Histamine H4 receptor [13]): 3.16 nM
Intrinsic activity [14]: 1.1
Ki (Histamine H4 receptor [15]): 15.8 nM
Ki (Histamine H4 receptor [16]): 7.94 nM
EC50 (Histamine H3 receptor [17]): 0.1 nM
Activity (Mus musculus [18]): Non-Toxic
Intrinsic activity (Histamine H3 receptor [2]): 1.2
Activity (Mus musculus [19]): Non-Toxic
EC50 (Histamine H3 receptor [3]): 0.316 nM
Intrinsic activity (Histamine H3 receptor [20]): 0.5
t1/2 [21]: 3.98 h
CLint scaled at 50 µM [22]: 20.7 mL/min/kg
Activity (Mus musculus [23]): Non-Toxic
IC50 (Cytochrome P450 3A4): > 25000 nM
